Measured values published in ChEMBL document CHEMBL4393661, “PRODRUGS FOR NITROREDUCTASE BASED CANCER THERAPY- 2: Novel amide/Ntr combinations targeting PC3 cancer cells” (Eur J Med Chem, 2019).

Tests used:
Format in all cases: ADME
[1] = target: T1, Oxygen-insensitive NAD(P)H nitroreductase (Escherichia coli K-12, UniProt P38489); experiment: Substrate activity at Escherichia coli nitroreductase nfsB assessed as ratio of Kcat/Km up to 80 mM using NADH as cofactor relative to CB1954/NfsB
T1 sequence (P38489 whole entry): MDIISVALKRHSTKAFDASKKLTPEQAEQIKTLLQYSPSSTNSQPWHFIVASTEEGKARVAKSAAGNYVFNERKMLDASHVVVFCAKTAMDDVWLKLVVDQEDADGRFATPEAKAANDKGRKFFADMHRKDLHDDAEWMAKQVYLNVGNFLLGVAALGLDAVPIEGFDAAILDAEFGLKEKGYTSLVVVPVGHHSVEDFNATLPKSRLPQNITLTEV

Putative nitroreductase [2] = target: T2, Putative nitroreductase (Staphylococcus saprophyticus subsp. saprophyticus (strain ATCC 15305 / DSM20229 / NCIMB 8711 / NCTC 7292 / S-41), UniProt Q4A0P1); experiment: Substrate activity at Staphylococcus saprophyticus nitroreductase assessed as Kcat using NADPH as cofactor in presence of Tris-Cl buffer at pH 7.5 by spectrophotometric method
T2 sequence (Q4A0P1 whole entry): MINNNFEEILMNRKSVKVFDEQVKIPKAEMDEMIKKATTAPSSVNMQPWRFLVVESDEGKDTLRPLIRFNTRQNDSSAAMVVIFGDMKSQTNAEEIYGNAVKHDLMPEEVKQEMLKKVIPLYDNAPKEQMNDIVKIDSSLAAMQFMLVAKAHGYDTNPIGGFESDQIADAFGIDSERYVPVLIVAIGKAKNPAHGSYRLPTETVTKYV
Procedure, shortened: (§1)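 Michaelis–Menten parameters for recombinant Ssap-NtrB were measured spectrophotometrically at 25 °C in 25 mM Tris-Cl buffer pH 7.5 containing 5% DMSO as cosolvent.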

[3] = target: T3, Staphylococcus saprophyticus nitroreductase (Staphylococcus saprophyticus subsp. saprophyticus (strain ATCC 15305 / DSM20229 / NCIMB 8711 / NCTC 7292 / S-41), UniProt Q4A0P1); experiment: Substrate activity at Staphylococcus saprophyticus nitroreductase assessed as Km using NADPH as cofactor in presence of Tris-Cl buffer at pH 7.5 by spectrophotometric method; procedure, shortened: as §1
T3 sequence (Q4A0P1 whole entry): T2 sequence (Q4A0P1 whole entry)

[4] = target: T4, Escherichia coli nitroreductase nfsB (oxygen-insensitive NAD(P)H nitroreductase) (Escherichia coli K-12, UniProt P38489); experiment: Substrate activity at Escherichia coli nitroreductase nfsB assessed as Km using NADH as cofactor in Tris-Cl buffer at pH 7.5 by spectrophotometric method
T4 sequence (P38489 whole entry): T1 sequence (P38489 whole entry)

Putative nitroreductase [5] = target: T2, Putative nitroreductase; experiment: Substrate activity at Staphylococcus saprophyticus nitroreductase assessed as ratio of Kcat/Km using NADPH as cofactor in presence of Tris-Cl buffer at pH 7.5 by spectrophotometric method; procedure, shortened: as §1
[6] = target: T1, Oxygen-insensitive NAD(P)H nitroreductase; experiment: Substrate activity at Escherichia coli nitroreductase nfsB assessed as ratio of Kcat/Km using NADH as cofactor in Tris-Cl buffer at pH 7.5 by spectrophotometric method
Putative nitroreductase [7] = target: T2, Putative nitroreductase; experiment: Prodrug conversion assessed Staphylococcus saprophyticus nitroreductase expressed in Escherichia coli-mediated (4-(hydroxyamino)phenyl)(morpholino)methanone metabolite formation by measuring retention time of metabolite at 100 uM incubated for 15 mins by HPLC analysis; conditions: 0.25 h
Procedure, shortened: (§2)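 Recombinant Ssap-NtrB, Ni-column purified, was used at 2.5 µg/mL. Substrate at 100 µM was reacted with 200 µM NADH in 25 mM Tris/Cl pH 7.5 with 10% DMSO at 25 °C for 15 min. The reaction was stopped 1:1 with cold acetonitrile and run on C18 RP-HPLC at 1 mL/min with a 20–80% ACN gradient. Peaks were detected at 254 and 340 nm.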

Putative nitroreductase [8] = target: T2, Putative nitroreductase; experiment: Prodrug conversion assessed Staphylococcus saprophyticus nitroreductase expressed in Escherichia coli-mediated PP (4-(hydroxyamino)phenyl)(piperidin-1-yl)methanone metabolite formation by measuring retention time of metabolite at 100 uM incubated for 15 mins by HPLC analysis; conditions: 0.25 h; procedure, shortened: as §2
Putative nitroreductase [9] = target: T2, Putative nitroreductase; experiment: Prodrug conversion assessed Staphylococcus saprophyticus nitroreductase expressed in Escherichia coli-mediated (4-aminophenyl)(piperidin-1-yl)methanone metabolite formation by measuring retention time in presence of FDH cofactor regeneration system at 100 uM by HPLC analysis
Procedure, shortened: (§3)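 This was a coupled regeneration reaction: 100 µM substrate in Tris/Cl pH 7.5 with 5–15% DMSO, plus 100 µM NADH, 10 µM NAD+, 0.1 mg/mL BSA, 200 µM sodium formate, 30 µg/mL Ssap-NtrB and 30 µg/mL Candida methylica FDH, at 25 °C. Aliquots were taken over time, quenched 1:1 with cold acetonitrile and analysed by C18 HPLC using program II (20→80→20% ACN). Peak areas were read at 254 and 340 nm.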

Putative nitroreductase [10] = target: T2, Putative nitroreductase; experiment: Prodrug conversion assessed Staphylococcus saprophyticus nitroreductase expressed in Escherichia coli-mediated PP (4-(hydroxyamino)phenyl)(piperidin-1-yl)methanone metabolite formation by measuring retention time in presence of FDH cofactor regeneration system at 100 uM by HPLC analysis; procedure, shortened: as §3

Structure (SMILES): NC(=O)c1cc(N(CCCl)CCCl)c([N+](=O)[O-])cc1[N+](=O)[O-]
- fold change (FC) [1]: 1.89
- Kcat (Putative nitroreductase [2]): 0.8 s⁻¹
- Km [3]: 82.4 µM
- Km [4]: 2.5 mM
- Kcat/Km (Putative nitroreductase [5]): 9350 s⁻¹ M⁻¹
- Kcat/Km [6]: 10560 s⁻¹ M⁻¹

Structure (SMILES): O=C(c1ccc(NO)cc1)N1CCOCC1
- Retention_time (Putative nitroreductase [7]): 11.71 min

Structure (SMILES): O=C(c1ccc(NO)cc1)N1CCCCC1
- Retention_time (Putative nitroreductase [8]): 15.99 min
- Retention_time (Putative nitroreductase [9]): 22.3 min
- Retention_time (Putative nitroreductase [10]): 14 min
